A selection: hits, their analogues and other compounds. The true share with any hit is near 2.5%.
CHO parental Ca = signal in parental CHO cells, OX1R antagonist counter-screen | AID 463079 | inhibition, % at 5.6 µM | actives 0.63% (n = 330,000) | parental CHO-K1, ATP-induced calcium, Fluo-8 fluorescence;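 active = inhibition above that plate's mean sample inhibition plus 3 SD, cut at about 26% in these data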
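Measured by: calcium-sensitive Fluo-8 fluorescence / Test system: CHO parental line / Controls: ATP-challenged DMSO wells low, unchallenged DMSO wells high / Measure: % inhibition / Compound: single nominal dose of 5.6 µM per compound / Replicates: single well per compound, no replicates / Reagent: ATP as calcium-mobilizing challenge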
OX1R antag-1 = antagonists of human orexin 1 receptor; actives 0.43% (n = 330,000); CHO/OX1R cells, Fluo-8 calcium fluorescence, orexin A; O43613; inhibition, % at 5 µM; AID 434989;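 active = inhibition above its plate's threshold, mean inhibition of all tested compounds on the plate plus 3 SD, cut at about 37% in these data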
TRPN1 ag = agonists of zebrafish TRPN1 channel; HEK293 zebrafish TRPN1-YFP, Fluo-8 calcium fluorescence; 100% = response to 87 µM carbachol; activation, % at 3 µM; AID 1424; actives 0.18% (n = 220,000);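 active = activation above its plate's cutoff, the mean activation of test wells on that plate plus 3 SD, cut at about 19% in these data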
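System: zebrafish TRPN1-YFP in HEK293 cells / Dosing: 3 µM single point / Timing: dye loading 1 h at 37 °C, then 30 min room temperature / Signal: Fluo-8 calcium fluorescence, excitation 470-495 nm, emission 515-575 nm / Read-out basis: percent activation from peak over basal fluorescence ratio, control-normalized / Control set: high carbachol 87 µM, low DMSO alone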
TRPML3 ag = human mucolipin-3 channel agonism. Q8TDD5. HEK293 TRPML3-YFP, Fluo-8 calcium fluorescence; 100% = the carbachol control signal. activation, % at 3 µM. actives 0.29% (n = 220,000);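 active = activation above its plate's cutoff, the mean activation of the plate's test wells plus 3 SD, cut at about 12% in these data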
Target sequence (Q8TDD5 whole entry, looked up): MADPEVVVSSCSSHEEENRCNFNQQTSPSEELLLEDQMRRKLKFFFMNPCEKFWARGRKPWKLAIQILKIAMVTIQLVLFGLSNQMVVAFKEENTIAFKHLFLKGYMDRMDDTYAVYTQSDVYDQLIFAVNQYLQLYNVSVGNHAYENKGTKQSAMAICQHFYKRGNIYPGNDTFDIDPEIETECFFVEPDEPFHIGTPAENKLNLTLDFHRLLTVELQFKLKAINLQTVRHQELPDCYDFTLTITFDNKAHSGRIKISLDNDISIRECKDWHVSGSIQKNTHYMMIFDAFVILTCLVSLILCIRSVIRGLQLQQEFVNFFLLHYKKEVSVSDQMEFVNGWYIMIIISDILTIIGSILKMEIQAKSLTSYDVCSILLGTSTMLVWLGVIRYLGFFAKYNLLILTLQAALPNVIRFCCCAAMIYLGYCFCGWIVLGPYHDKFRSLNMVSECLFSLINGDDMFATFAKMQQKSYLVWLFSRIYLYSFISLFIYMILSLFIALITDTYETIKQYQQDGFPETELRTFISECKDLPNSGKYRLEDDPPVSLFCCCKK
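Material: HEK293 cells stably carrying human TRPML3-YFP; compound dosing: single dose, 3 µM final nominal compound, 0.3% DMSO final; incubation: 1-h 37 °C dye load, 5-s basal, 120-s post-compound reads; technique: Fluo-8 intracellular calcium fluorescence, excitation 470-495 nm, emission 515-575 nm; read-out basis: percent activation from peak-to-basal fluorescence ratio, scaled between DMSO and carbachol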
OX1R antag-2 = antagonists of human orexin 1 receptor (OX1R) | O43613 | OX1R-expressing cells, FRET antagonist read-out | inhibition, % at 6.6 µM | actives 1.8% (n = 330,000) | AID 485270; in the data active = inhibition mostly above about 38%, no sharp cut-off; inactive = mostly below about 40%
Large screens that a line does not name were inactive.

CCN(CCNC(=O)C1CCN(S(=O)(=O)c2cccc3nsnc23)CC1)c1ccccc1	none
Cc1ccc(NC(=O)c2cccc(S(=O)(=O)NCc3ccccc3)c2)nc1	OX1R antag-2 59 (no result: TRPN1 ag, TRPML3 ag)
CCOC(=O)C1=C(COC(=O)C2CC(=O)N(c3ccc(CC)cc3)C2)NC(=O)NC1C (centres undefined)	none (no result: TRPN1 ag, TRPML3 ag)
c1ccc(-c2nc(NCc3cccnc3)c3oc4ccccc4c3n2)cc1	OX1R antag-2 68
CCCCN(C(=O)c1ccc([N+](=O)[O-])s1)c1c(N)n(CC(C)C)c(=O)[nH]c1=O	none (no result: TRPN1 ag, TRPML3 ag)
Cc1nn(Cc2noc(C(=O)NCc3ccccn3)n2)c(C)c1Br	none (no result: TRPN1 ag, TRPML3 ag)
CCn1c2ccccc2c2cc(NC(=O)COc3ccccc3)ccc21	OX1R antag-2 65
CC(C)C1C(C#N)=C(N)Oc2n[nH]c(-c3ccc4ccccc4c3)c21 (centres undefined)	CHO parental Ca 34
C/C=C(/C)C(=O)Nc1cccc(C2=NOC3(C2)C[C@@H](C(N)=O)N(C(=O)/C=C/CC)C3)c1 (some centres undefined)	none (no result: TRPN1 ag, TRPML3 ag)
COc1cccc(CNC(=O)C2CSC3(C)CCC(=O)N23)c1 (centres undefined)	none (no result: TRPN1 ag, TRPML3 ag)
Cc1cccc(N=C2NC(=O)/C(=C/c3cccs3)S2)c1	none
CC1=C(C(=O)NC2CCCc3c2cnn3-c2cccc(C)c2C)OCCO1 (centres undefined)	OX1R antag-2 67 (no result: TRPN1 ag, TRPML3 ag)
CN(C)c1c([N+](=O)[O-])cc2[nH]c(=O)[nH]c2c1[N+](=O)[O-]	OX1R antag-2 42
CCOc1ccc(NC(=NCc2ccc3c(c2)OCO3)SC2CC(=O)N(c3ccc(C(=O)O)cc3)C2=O)cc1 (centres undefined)	CHO parental Ca 38, OX1R antag-1 51
CCNC(=S)N1CCN(c2ccc([N+](=O)[O-])cc2)CC1	none
CCCC1=NN(C(=O)C(=O)Nc2ccc(Br)cc2)C(O)(C(F)(F)F)C1 (centres undefined)	OX1R antag-2 50
Cc1cc(-n2c(C)cc(C(=O)CSc3ncnc4ccccc34)c2C)no1	CHO parental Ca 66, OX1R antag-1 70, OX1R antag-2 47
COc1ccc(/C=C/C(=O)Nc2ccc3c(c2)CCC3)cc1OC	OX1R antag-2 73
COc1cc(/C=C(\C#N)c2nc3c(s2)CCCC3)ccc1O	CHO parental Ca 82.3, OX1R antag-1 94.4
CC(=O)N1CCN(c2ccc(NC(=O)c3cccc([N+](=O)[O-])c3)cc2)CC1	none (no result: TRPN1 ag, TRPML3 ag)
CCC1Oc2ccccc2N(CC(=O)NCCc2ccc(OC)c(OC)c2)C1=O (centres undefined)	none
COc1ccccc1/C=C/C(=O)OCC(=O)c1c[nH]c2ccccc12	OX1R antag-2 42 (no result: TRPN1 ag, TRPML3 ag)
CCOC(=O)CCn1cnc2ccc([N+](=O)[O-])cc2c1=O	none
Cc1nnc(NC(=O)CSc2nnc(-c3ccccc3)n2C)s1	none
COc1cc(/C=C2/SC(=S)NC2=O)ccc1OS(=O)(=O)c1ccc(C)cc1	OX1R antag-2 63.6
Cc1ccc(NS(=O)(=O)c2ccc(C(=O)OCC(=O)Nc3cc(C)on3)cc2)cc1	TRPN1 ag 22 (no result: CHO parental Ca, OX1R antag-1, OX1R antag-2)
COc1ccc(N(CC(=O)NCc2ccccc2C)S(=O)(=O)c2ccccc2[N+](=O)[O-])c(OC)c1	OX1R antag-2 63.9
O=C1Nc2ccccc2S/C1=C/c1cccs1	OX1R antag-2 61
Cc1ccc(NC(=O)C2CCN(C(=O)c3ccc(F)cc3)CC2)nc1	none (no result: TRPN1 ag, TRPML3 ag)
Cc1ccc(C)c(S(=O)(=O)N2CCCOC2CNC(=O)C(=O)NCCc2ccco2)c1 (centres undefined)	OX1R antag-2 63 (no result: TRPN1 ag, TRPML3 ag)
COCCn1c(C)cc(C(=O)CN2C(=O)NC3(CCCCCC3)C2=O)c1C	OX1R antag-2 30 (no result: TRPN1 ag, TRPML3 ag)
O=C(c1cc(COc2cccc3cnccc23)on1)N1CCCC(CCCO)C1 (centres undefined)	CHO parental Ca 59 (no result: TRPN1 ag, TRPML3 ag)
CCOC(=O)C1CCN(c2ccc([N+](=O)[O-])cc2)CC1	none
O=C(c1cn(-c2ccccc2)nc1-c1cccc([N+](=O)[O-])c1)N1CCCCC1	none
COCCC1CCCCN1C(=O)c1cc(COc2ccc(-n3cncn3)cc2)on1 (centres undefined)	CHO parental Ca 53 (no result: TRPN1 ag, TRPML3 ag)
COc1cc(/C=C2/SC(=S)N(CC3CCCO3)C2=O)ccc1O (centres undefined)	TRPN1 ag 37.4, TRPML3 ag 33.7
COc1cc(CCC(=O)N2CCN(c3cccc(C)c3C)CC2)cc(OC)c1OC	none (no result: TRPN1 ag, TRPML3 ag)
O=C(OCc1nnc(-c2ccc([N+](=O)[O-])cc2)o1)C1CC(=O)N(CCc2ccccc2)C1 (centres undefined)	OX1R antag-2 59.5 (no result: TRPN1 ag, TRPML3 ag)
CC(Oc1ccc(Br)cc1)C(=O)Nc1ccc(S(=O)(=O)N(C)C2CCN(C)CC2)cc1 (centres undefined)	CHO parental Ca 51.0 (no result: TRPN1 ag, TRPML3 ag)
COc1ccc(CCNc2ncnc3sccc23)cc1OC	CHO parental Ca 76, OX1R antag-1 42
Cc1cc(N)ccc1NC(=O)CN1CCOCC1	none (no result: TRPN1 ag, TRPML3 ag)
Cc1cc(C)n2nc(SCC(=O)NC(=O)c3ccc(OC(F)F)cc3)nc2n1	none (no result: TRPN1 ag, TRPML3 ag)
C#CCOCCOCCOCCNc1nc(N2CCN(C(=O)CCCCCCCCCCNC(=O)[C@H]([C@@H](C)CC)n3cc(CCCCN=C(N)N)nn3)CC2)nc(N2CCN(C(=O)CCCCCCCCCCNC(=O)[C@H](CO)n3cc(CCCCCN)nn3)CC2)n1	none (no result: TRPN1 ag, TRPML3 ag)
O=C(C1CCOCC1)N1CCCC(N2CCN(c3ccc(F)cc3)CC2)C1 (centres undefined)	none (no result: TRPN1 ag, TRPML3 ag)
Cc1occc1C(=O)N1CCN(C(=O)C2CCCO2)CC1 (centres undefined)	none
Cc1cc(C)cc(-n2cccc2/C=C2/C(=N)N3C(=NC2=O)SN=C3S(C)(=O)=O)c1	OX1R antag-2 50.9
CC(C)C1C(C#N)=C(N)Oc2n[nH]c(-c3cccs3)c21 (centres undefined)	none
COn1c(=O)c(-c2ccc(Cl)cc2)[n+]([O-])c2ccccc21	OX1R antag-2 53
CCC(=O)c1ccc(OCC(=O)N2CCN(c3ncccn3)CC2)cc1	none (no result: TRPN1 ag, TRPML3 ag)
COCCn1c(SCC(=O)N2CCOCC2)nc2ccccc2c1=O	none (no result: TRPN1 ag, TRPML3 ag)
O=C(c1ccc2c(c1)C(=O)N(Cc1ccco1)C2=O)N1CCOCC1	none
Cc1cc(C)c(OCC(=O)Nc2cccc(NC(=O)c3ccco3)c2)c(Br)c1	CHO parental Ca 32, OX1R antag-2 64
NS(=O)(=O)c1cnccc1Nc1cccc(F)c1	none (no result: TRPN1 ag, TRPML3 ag)
CC(C)C[C@H](NC(=O)N1c2ccccc2NC(=O)[C@@H]1C(C)C)C(=O)N[C@@H](Cc1ccccc1)C(=O)O	none (no result: TRPN1 ag, TRPML3 ag)
Cc1cc(C(=O)NCCN2C(=O)S/C(=C\c3cccs3)C2=O)ccc1[N+](=O)[O-]	none
N#Cc1ccccc1Sc1ccccc1C(=O)Nc1ccc2ccccc2c1	OX1R antag-2 58
CCOC(=O)c1c(CSc2ccccc2)n(C)c2cc(Br)c(OCC(O)CNC(CO)(CO)CO)cc12 (centres undefined)	CHO parental Ca 89.8
COc1ccc(S(=O)(=O)Nc2ccc3c(c2)C(=O)N([C@H](C)CO)C[C@H](C)[C@@H](CN(C)S(=O)(=O)c2cccs2)O3)cc1	none (no result: TRPN1 ag, TRPML3 ag)
CC(=O)NCC(=O)NC1CCCc2c1cnn2-c1ccc(C(C)(C)C)cc1 (centres undefined)	none (no result: TRPN1 ag, TRPML3 ag)
Cc1cc(Br)cc(/C=N/NC(=O)c2ccc3c(c2)OCO3)c1O	OX1R antag-2 64 (no result: TRPN1 ag, TRPML3 ag)
COc1ccc(/C=C2\SC(=S)N(CCCC(=O)N3CCOCC3)C2=O)cc1	none (no result: TRPN1 ag, TRPML3 ag)
CCn1c(/C=C/c2ccccc2Cl)nc2ccccc2c1=O	none (no result: TRPN1 ag, TRPML3 ag)
CCn1c2ccccc2c2cc(NC(=O)c3cccc([N+](=O)[O-])c3)ccc21	OX1R antag-2 76 (no result: TRPN1 ag, TRPML3 ag)
O=C(NCc1cccc(Cl)c1)c1cc(COc2ccc3ncccc3c2)on1	CHO parental Ca 67.1, OX1R antag-1 41.7
COc1cc(C2Nc3ccccc3NC3=C2C(=O)CC(C)(C)C3)cc(OC)c1OC(C)=O (centres undefined)	none (no result: TRPN1 ag, TRPML3 ag)
CCOc1ccc(NC(=O)c2sc3nc(C)nc(N4CCOCC4)c3c2C)cc1	none (no result: TRPN1 ag, TRPML3 ag)

Assay outcomes from PubChem.
